ChEMBL document CHEMBL3774372, “Design, physico-chemical properties and biological evaluation of some new N-[(phenoxy)alkyl]- and N-{2-[2-(phenoxy)ethoxy]ethyl}aminoalkanols as anticonvulsant agents” (Bioorg Med Chem, 2016)
Calls of active or inactive are those of the source.

What was measured:
Vibrio harveyi [1] = test: Mutagenicity in Vibrio harveyi BB7M assessed as number of colonies after 48 hrs (reference value: 13 to 14 no_unit); assay type: ADME, organism-based; conditions: in vivo
Summary of the method: (§1)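 Vibrio harveyi mutagenicity test: test compound was added to exponentially growing cultures (A600 = 0.1, 30 °C) and grown to OD600 0.3–0.4. Then 5 × 10^6 cells were plated on BOSS agar with neomycin (final 100 µg/mL) and incubated 48 h at 30 °C. Neomycin-resistant colonies were counted. Triplicate; controls were water, DMSO and NQNO 40 ng/mL.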

Mus musculus [2] = test: Neurotoxicity in mouse at 30 mg/kg, ip after 4 hrs by rotarod test; assay type: toxicity, organism-based; conditions: in vivo
Summary of the method: (§2)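 Mice were dosed ip with compound suspended in 0.5% methylcellulose. Rotarod: a 1 in. knurled rod turning at 6 rpm. Neurotoxicity was scored as failure to stay on the rod for at least 1 min in each of three trials. Results are given as the number of animals affected out of the number tested.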

Mus musculus [3] = test: Anticonvulsant activity in ip dosed mouse assessed as protection against subcutaneous pentylenetetrazol-induced seizures measured after […]; assay type: functional
Mus musculus [4] = test: Neurotoxicity in mouse at 20 mg/kg, ip after […] by rotarod test; assay type: toxicity, organism-based; conditions: in vivo
Rattus norvegicus [5] = test: Neurotoxicity in rat at 30 mg/kg, ip after 2 hrs by rotarod test; assay type: toxicity, organism-based; conditions: in vivo
Rattus norvegicus [6] = test: Neurotoxicity in rat at 30 mg/kg, po after 0.5 hrs by rotarod test; assay type: toxicity, organism-based; conditions: in vivo
Mus musculus [7] = test: Neurotoxicity in mouse at 40 mg/kg, ip after 4 hrs by rotarod test; assay type: toxicity, organism-based; conditions: in vivo
Rattus norvegicus [8] = test: Neurotoxicity in rat at 30 mg/kg, po after 1 hr by rotarod test; assay type: toxicity, organism-based; conditions: in vivo
Mus musculus [9] = test: Neurotoxicity in mouse at 20 mg/kg, ip after 2 hrs by rotarod test; assay type: toxicity, organism-based; conditions: in vivo
Mus musculus [10] = test: Anticonvulsant activity in ip dosed mouse assessed as protection against maximal electric shock-induced seizures measured after […]; assay type: functional
Rattus norvegicus [11] = test: Neurotoxicity in rat at 30 mg/kg, po after 4 hrs by rotarod test; assay type: toxicity, organism-based; conditions: in vivo
Mus musculus [12] = test: Neurotoxicity in mouse at 20 mg/kg, ip after 1 hr by rotarod test; assay type: toxicity, organism-based; conditions: in vivo
Vibrio harveyi [13] = test: Mutagenicity in Vibrio harveyi BB7 assessed as number of colonies after 48 hrs (reference value: 13 to 14 no_unit); assay type: ADME, organism-based; conditions: in vivo; summary of the method: as §1
in vitro [14] = conditions: mouse, liver microsomes
Rattus norvegicus [15] = test: Neurotoxicity in rat at 30 mg/kg, po after 2 hrs by rotarod test; assay type: toxicity, organism-based; conditions: in vivo
[16] = Retention time of the compound in mouse liver microsomes at 20 uM preincubated for 15 mins followed by addition of NADPH-regenerating system measured after 5 to 90 mins by […] analysis; assay type: ADME
Summary of the method: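 Mouse liver microsomes (0.4 mg/mL) with test compound (20 µM) in 100 mM potassium phosphate, pH 7.4, were preincubated 15 min at 37 °C. An NADPH-regenerating system was then added and incubation ran 5–90 min at 37 °C. Levallorphan (20 µM) served as internal standard, and reactions were quenched with perchloric acid. The supernatant was analysed by UPLC/MS. Duplicate incubations.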

Mus musculus [17] = test: Neurotoxicity in mouse at 40 mg/kg, ip after 2 hrs by rotarod test; assay type: toxicity, organism-based; conditions: in vivo
Vibrio harveyi [18] = test: Mutagenicity in Vibrio harveyi BB7XM assessed as number of colonies after 48 hrs (reference value: 14 no_unit); assay type: ADME, organism-based; conditions: in vivo; summary of the method: as §1
Mus musculus [19] = test: Neurotoxicity in mouse at 20 mg/kg, ip after 4 hrs by rotarod test; assay type: toxicity, organism-based; conditions: in vivo
[20] = Neurotoxicity in ip dosed mouse after […] by rotarod test; assay type: toxicity, organism-based; conditions: in vivo
Mus musculus [21] = test: Neurotoxicity in mouse at 20 mg/kg, ip after 0.5 hrs by rotarod test; assay type: toxicity, organism-based; conditions: in vivo
Vibrio harveyi [22] = test: Antimutagenic activity against Vibrio harveyi BB7 assessed as inhibition of NQNO-induced mutagenicity after 48 hrs; assay type: functional
Summary of the method: (§3)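 V. harveyi cultures grown exponentially to A600 0.1 at 30 °C, exposed to test compound for 15 min, then to NQNO, and grown on to A600 0.3–0.4. 5 × 10⁶ cells plated on BOSS agar with neomycin (100, final). Neomycin-resistant colonies counted after 48 h at 30 °C. Result given as % inhibition of NQNO mutagenicity; three independent repeats.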

Vibrio harveyi [23] = test: Mutagenicity in Vibrio harveyi BB7X assessed as number of colonies after 48 hrs (reference value: 15 to 16 no_unit); assay type: ADME, organism-based; conditions: in vivo; summary of the method: as §1
Rattus norvegicus [24] = test: Neurotoxicity in rat at 30 mg/kg, ip after 4 hrs by rotarod test; assay type: toxicity, organism-based; conditions: in vivo
Vibrio harveyi [25] = test: Antimutagenic activity against Vibrio harveyi BB7M assessed as inhibition of NQNO-induced mutagenicity after 48 hrs; assay type: functional; summary of the method: as §3
Rattus norvegicus [26] = test: Toxicity in pilocarpine-induced status epilepticus Sprague-Dawley rat assessed as death at 100 mg/kg, ip after […]; assay type: organism-based; conditions: in vivo
Mus musculus [27] = test: Neurotoxicity in mouse at 100 mg/kg, ip after 0.5 hrs by rotarod test; assay type: toxicity, organism-based; conditions: in vivo; summary of the method: as §2
Rattus norvegicus [28] = test: Neurotoxicity in rat at 30 mg/kg, ip after […] by rotarod test; assay type: toxicity, organism-based; conditions: in vivo
Rattus norvegicus [29] = test: Neurotoxicity in rat at 30 mg/kg, ip after 0.5 hrs by rotarod test; assay type: toxicity, organism-based; conditions: in vivo
Rattus norvegicus [30] = test: Neurotoxicity in rat at 30 mg/kg, po after […] by rotarod test; assay type: toxicity, organism-based; conditions: in vivo
Mus musculus [31] = test: Neurotoxicity in mouse at 300 mg/kg, ip after 0.5 hrs by rotarod test; assay type: toxicity, organism-based; conditions: in vivo; summary of the method: as §2
Mus musculus [32] = test: Neurotoxicity in mouse at 40 mg/kg, ip after 1 hr by rotarod test; assay type: toxicity, organism-based; conditions: in vivo
Mus musculus [33] = test: Neurotoxicity in mouse at 40 mg/kg, ip after […] by rotarod test; assay type: toxicity, organism-based; conditions: in vivo
in vitro [34] = conditions: mouse, liver microsomes; remark: listed apart in the source
Rattus norvegicus [35] = test: Neurotoxicity in rat at 30 mg/kg, ip after 1 hr by rotarod test; assay type: toxicity, organism-based; conditions: in vivo
Vibrio harveyi [36] = test: Antimutagenic activity against Vibrio harveyi BB7XM assessed as inhibition of NQNO-induced mutagenicity after 48 hrs; assay type: functional; summary of the method: as §3
Vibrio harveyi [37] = test: Antimutagenic activity against Vibrio harveyi BB7X assessed as inhibition of NQNO-induced mutagenicity after 48 hrs; assay type: functional; summary of the method: as §3
Mus musculus [38] = test: Anticonvulsant activity in mouse assessed as protection against maximal electric shock-induced seizures at 30 mg/kg, ip measured after 0.5 hrs; assay type: functional, organism-based
Summary of the method: (§4)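 Mice dosed ip with suspension in 0.5% methylcellulose; maximal electroshock applied at the listed time after dosing. Protection = abolition of hindlimb tonic extension component of seizure; reported as animals protected/animals tested.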

Mus musculus [39] = test: Anticonvulsant activity in mouse assessed as protection against subcutaneous pentylenetetrazol-induced seizures at 30 mg/kg, ip measured after 4 hrs; assay type: functional, organism-based
Summary of the method: (§5)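 Mice dosed ip as 0.5% methylcellulose suspension; pentylenetetrazole 85 mg/kg in 0.9% NaCl injected subcutaneously into posterior midline, animals watched at least 30 min. Protection = no threshold seizure (single clonic spasm episode lasting ≥5 s); scored protected/tested.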

Mus musculus [40] = test: Neurotoxicity in mouse at 100 mg/kg, ip after 4 hrs by rotarod test; assay type: toxicity, organism-based; conditions: in vivo; summary of the method: as §2
Mus musculus [41] = test: Anticonvulsant activity in mouse assessed as protection against maximal electric shock-induced seizures at 10 mg/kg, ip measured after 0.5 hrs; assay type: functional, organism-based; summary of the method: as §4
Mus musculus [42] = test: Neurotoxicity in mouse at 10 mg/kg, ip after 4 hrs by rotarod test; assay type: toxicity, organism-based; conditions: in vivo
Mus musculus [43] = test: Neurotoxicity in mouse at 10 mg/kg, ip after 0.5 hrs by rotarod test; assay type: toxicity, organism-based; conditions: in vivo; summary of the method: as §2
Mus musculus [44] = test: Anticonvulsant activity in mouse assessed as protection against maximal electric shock-induced seizures at 10 mg/kg, ip measured after 4 hrs; assay type: functional, organism-based; summary of the method: as §4
Mus musculus [45] = test: Anticonvulsant activity in mouse assessed as protection against maximal electric shock-induced seizures at 100 mg/kg, ip measured after 4 hrs; assay type: functional, organism-based; summary of the method: as §4
Mus musculus [46] = test: Neurotoxicity in mouse at 3 mg/kg, ip after 0.5 hrs by rotarod test; assay type: toxicity, organism-based; conditions: in vivo; summary of the method: as §2
Mus musculus [47] = test: Anticonvulsant activity in mouse assessed as protection against maximal electric shock-induced seizures at 3 mg/kg, ip measured after 0.5 hrs; assay type: functional, organism-based; summary of the method: as §4
Mus musculus [48] = test: Anticonvulsant activity in mouse assessed as protection against subcutaneous pentylenetetrazol-induced seizures at 30 mg/kg, ip measured after 0.5 hrs; assay type: functional, organism-based; summary of the method: as §5
Mus musculus [49] = test: Anticonvulsant activity in mouse assessed as protection against maximal electric shock-induced seizures at 30 mg/kg, ip measured after 4 hrs; assay type: functional, organism-based; summary of the method: as §4
Mus musculus [50] = test: Anticonvulsant activity in mouse assessed as protection against maximal electric shock-induced seizures at 3 mg/kg, ip measured after 4 hrs; assay type: functional, organism-based; summary of the method: as §4
Mus musculus [51] = test: Neurotoxicity in mouse at 30 mg/kg, ip after 0.5 hrs by rotarod test; assay type: toxicity, organism-based; conditions: in vivo; summary of the method: as §2
Mus musculus [52] = test: Neurotoxicity in mouse at 3 mg/kg, ip after 4 hrs by rotarod test; assay type: toxicity, organism-based; conditions: in vivo

Cc1cccc(C)c1OCCOCCN[C@@H](C)CO
Activity (Vibrio harveyi [1]): 26 | Activity (Mus musculus [2]): Non-toxic | ED50 (Mus musculus [3]): > 43 mg/kg | Activity (Mus musculus [4]): Non-toxic | Activity (Rattus norvegicus [5]): Non-toxic | Activity (Rattus norvegicus [6]): Non-toxic | Activity (Mus musculus [7]): Non-toxic | Activity (Rattus norvegicus [8]): Non-toxic | Activity (Mus musculus [9]): Non-toxic | ED50 (Mus musculus [10]): 11.3 mg/kg | Activity (Rattus norvegicus [11]): Non-toxic | Activity (Mus musculus [12]): Non-toxic | Activity (Vibrio harveyi [13]): 15 | half-life at 20 µM (in vitro [14]): 37 min | Activity (Rattus norvegicus [15]): Non-toxic | Retention_time [16]: 3.8 min | Activity (Mus musculus [17]): Non-toxic | Activity (Vibrio harveyi [18]): 18 | Activity (Mus musculus [19]): Non-toxic | TD50 at […] [20]: 39.2 mg/kg | Activity (Mus musculus [21]): Non-toxic | inhibition (INH) (Vibrio harveyi [22]): 70% | Activity (Vibrio harveyi [23]): 22 | Activity (Rattus norvegicus [24]): Non-toxic | inhibition (INH) (Vibrio harveyi [25]): 69% | Activity (Rattus norvegicus [26]): Non-toxic | Activity (Mus musculus [27]): Toxic | Activity (Rattus norvegicus [28]): Non-toxic | Activity (Rattus norvegicus [29]): Non-toxic | Activity (Rattus norvegicus [30]): Non-toxic | Activity (Mus musculus [31]): Toxic | Activity (Mus musculus [32]): Non-toxic | Activity (Mus musculus [33]): Toxic | microsomal CLint at 20 µM (in vitro [34]): 47 µL/min/mg | Activity (Rattus norvegicus [35]): Non-toxic | inhibition (INH) (Vibrio harveyi [36]): 5%

CC[C@H](CO)NCCOCCOc1c(C)cccc1C
Activity (Vibrio harveyi [1]): 20 | Activity (Mus musculus [2]): Non-toxic | inhibition (INH) (Vibrio harveyi [37]): 56% | Activity (Mus musculus [38]): Active | Activity (Mus musculus [39]): inactive | Activity (Mus musculus [40]): Non-toxic | Activity (Mus musculus [41]): inactive | Activity (Mus musculus [42]): Non-toxic | Activity (Mus musculus [43]): Non-toxic | Activity (Vibrio harveyi [13]): 20 | Activity (Mus musculus [44]): inactive | Activity (Vibrio harveyi [18]): 27 | Activity (Mus musculus [45]): inactive | Activity (Mus musculus [46]): Non-toxic | Activity (Mus musculus [47]): inactive | inhibition (INH) (Vibrio harveyi [22]): 81% | Activity (Mus musculus [48]): inactive | Activity (Vibrio harveyi [23]): 26 | Activity (Mus musculus [49]): inactive | Activity (Mus musculus [50]): inactive | inhibition (INH) (Vibrio harveyi [25]): 55% | Activity (Mus musculus [31]): Toxic | Activity (Mus musculus [51]): Non-toxic | inhibition (INH) (Vibrio harveyi [36]): 30% | Activity (Mus musculus [52]): Non-toxic
